Where “and” joins values, the source holds several entries; their conditions need not be identical. Equal values may be shown once.
Test system: HEK-293T
Experiment: Multiplex assay against HEK293T
Assay type: toxicity, cell-based
Conditions: human
Method in brief: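 Live cells were stained at seeding with Hoechst33342, BioTracker Green Microtubule Cytoskeleton Dye, MitoTracker Red and Annexin V Alexa Fluor 680, then imaged on a CQ1 microscope at 37°C and 5% CO2 after compound addition. CellPathfinder machine-learning gating split cells into Hoechst high-intensity objects or normal cells. Normal cells were split into healthy, pyknosed or fragmented nuclei, and pyknosed cells into mitotic or apoptotic. Tubulin, mitochondrial-mass and membrane-permeability phenotypes are per cents of healthy-nucleus cells.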

[1] = 12 h, 1 µM, compound concentration 1 uM
[2] = 12 h, 10 µM, compound concentration 10 uM
[3] = 24 h, 1 µM, compound concentration 1 uM
[4] = 24 h, 10 µM, compound concentration 10 uM
[5] = 48 h, 1 µM, compound concentration 1 uM
[6] = 48 h, 10 µM, compound concentration 10 uM

Cc1cc(NC(=O)NCCN2CCC(O)(Cc3ccccc3)CC2)c2ccccc2n1 [PALOSURAN]
Population Apoptotic (%) [1]: 36% and 48% | Population Fragmented Nuclei (%) [1]: 7% and 9% | Population Healthy Nuclei (%) [1]: 77% and 81% | Population Hoechst High Intensity Objects (%) [1]: 6% and 9% | Population Membrane Permeable-Phenotype (%) [1]: 0% | Population Mitochondria Different-Phenotype (%) [1]: 42% and 57% | Population Mitotic Cells (%) [1]: 63% and 52% | Population Normal (%) [1]: 93% and 90% | Population Pyknosed Nuclei (%) [1]: 14% and 8% | Population Tubulin-Different-Phenotype (%) [1]: 25% and 26% | Total Cell Count [1]: 373 and 326 | Population Apoptotic (%) [2]: 38% and 61% | Population Fragmented Nuclei (%) [2]: 5% | Population Healthy Nuclei (%) [2]: 81% and 75% | Population Hoechst High Intensity Objects (%) [2]: 8% | Population Membrane Permeable-Phenotype (%) [2]: 0% | Population Mitochondria Different-Phenotype (%) [2]: 53% and 76% | Population Mitotic Cells (%) [2]: 61% and 38% | Population Normal (%) [2]: 91% | Population Pyknosed Nuclei (%) [2]: 12% and 18% | Population Tubulin-Different-Phenotype (%) [2]: 41% and 42% | Total Cell Count [2]: 461 and 346 | Population Apoptotic (%) [3]: 17% and 46% | Population Fragmented Nuclei (%) [3]: 9% and 10% | Population Healthy Nuclei (%) [3]: 78% and 76% | Population Hoechst High Intensity Objects (%) [3]: 6% and 4% | Population Membrane Permeable-Phenotype (%) [3]: 0% | Population Mitochondria Different-Phenotype (%) [3]: 24% and 45% | Population Mitotic Cells (%) [3]: 82% and 53% | Population Normal (%) [3]: 93% and 95% | Population Pyknosed Nuclei (%) [3]: 11% and 13% | Population Tubulin-Different-Phenotype (%) [3]: 19% and 14% | Total Cell Count [3]: 511 and 343 | Population Apoptotic (%) [4]: 35% and 51% | Population Fragmented Nuclei (%) [4]: 8% and 7% | Population Healthy Nuclei (%) [4]: 79% and 83% | Population Hoechst High Intensity Objects (%) [4]: 4% and 6% | Population Membrane Permeable-Phenotype (%) [4]: 0% | Population Mitochondria Different-Phenotype (%) [4]: 43% and 64% | Population Mitotic Cells (%) [4]: 64% and 48% | Population Normal (%) [4]: 95% and 93% | Population Pyknosed Nuclei (%) [4]: 11% and 9% | Population Tubulin-Different-Phenotype (%) [4]: 32% and 26% | Total Cell Count [4]: 598 and 396 | Population Apoptotic (%) [5]: 19% and 32% | Population Fragmented Nuclei (%) [5]: 15% and 13% | Population Healthy Nuclei (%) [5]: 79% and 81% | Population Hoechst High Intensity Objects (%) [5]: 3% | Population Membrane Permeable-Phenotype (%) [5]: 1% and 0% | Population Mitochondria Different-Phenotype (%) [5]: 16% and 24% | Population Mitotic Cells (%) [5]: 80% and 67% | Population Normal (%) [5]: 96% | Population Pyknosed Nuclei (%) [5]: 5% | Population Tubulin-Different-Phenotype (%) [5]: 12% and 15% | Total Cell Count [5]: 938 and 552 | Population Apoptotic (%) [6]: 29% and 41% | Population Fragmented Nuclei (%) [6]: 15% and 9% | Population Healthy Nuclei (%) [6]: 75% and 84% | Population Hoechst High Intensity Objects (%) [6]: 5% and 4% | Population Membrane Permeable-Phenotype (%) [6]: 0% | Population Mitochondria Different-Phenotype (%) [6]: 34% and 42% | Population Mitotic Cells (%) [6]: 70% and 58% | Population Normal (%) [6]: 94% and 95% | Population Pyknosed Nuclei (%) [6]: 8% and 6% | Population Tubulin-Different-Phenotype (%) [6]: 17% and 19% | Total Cell Count [6]: 874 and 570

CC(C)[C@H](C(=O)Nc1ccc(C(=O)NO)cc1)c1ccccc1 [AR-42]
Population Apoptotic (%) [1]: 11.9% and 3.88% | Population Fragmented Nuclei (%) [1]: 1.31% and 2.38% | Population Healthy Nuclei (%) [1]: 54.83% and 20.83% | Population Hoechst High Intensity Objects (%) [1]: 0% and 0.59% | Population Membrane Permeable-Phenotype (%) [1]: 0.95% and 0% | Population Mitochondria Different-Phenotype (%) [1]: 22.38% and 11.43% | Population Mitotic Cells (%) [1]: 88.1% and 96.12% | Population Normal (%) [1]: 100% and 99.41% | Population Pyknosed Nuclei (%) [1]: 43.86% and 76.79% | Total Cell Count [1]: 383 and 169 | Population Apoptotic (%) [2]: 11.02% and 12.75% | Population Fragmented Nuclei (%) [2]: 2.96% and 3.72% | Population Hoechst High Intensity Objects (%) [2]: 0.37% and 0% | Population Membrane Permeable-Phenotype (%) [2]: 0% and 3.12% | Population Mitotic Cells (%) [2]: 88.98% and 87.25% | Population Normal (%) [2]: 99.63% and 100% | Population Pyknosed Nuclei (%) [2]: 43.7% and 79.26% | Population Tubulin-Different-Phenotype (%) [2]: 5.56% and 9.38% | Total Cell Count [2]: 271 and 188 | Population Apoptotic (%) [3]: 31.4% and 16.41% | Population Fragmented Nuclei (%) [3]: 3.26% and 2.2% | Population Healthy Nuclei (%) [3]: 63.86% and 27.47% | Population Hoechst High Intensity Objects (%) [3]: 0% | Population Membrane Permeable-Phenotype (%) [3]: 0.43% and 0% | Population Mitochondria Different-Phenotype (%) [3]: 22.55% and 10% | Population Mitotic Cells (%) [3]: 68.6% and 83.59% | Population Normal (%) [3]: 100% | Population Pyknosed Nuclei (%) [3]: 32.88% and 70.33% | Population Tubulin-Different-Phenotype (%) [3]: 18.3% and 14% | Total Cell Count [3]: 368 and 182 | Population Apoptotic (%) [4]: 25.32% and 20.83% | Population Fragmented Nuclei (%) [4]: 1.5% and 2.78% | Population Healthy Nuclei (%) [4]: 68.8% and 30.56% | Population Hoechst High Intensity Objects (%) [4]: 0% and 0.55% | Population Membrane Permeable-Phenotype (%) [4]: 1.09% and 1.82% | Population Mitochondria Different-Phenotype (%) [4]: 14.21% and 14.55% | Population Mitotic Cells (%) [4]: 74.68% and 79.17% | Population Normal (%) [4]: 100% and 99.45% | Population Pyknosed Nuclei (%) [4]: 29.7% and 66.67% | Population Tubulin-Different-Phenotype (%) [4]: 2.73% and 3.64% | Total Cell Count [4]: 266 and 181 | Population Apoptotic (%) [5]: 38.66% and 18.09% | Population Fragmented Nuclei (%) [5]: 3.58% and 2.58% | Population Healthy Nuclei (%) [5]: 60.9% and 36.77% | Population Hoechst High Intensity Objects (%) [5]: 1.18% and 0% | Population Membrane Permeable-Phenotype (%) [5]: 0.49% and 3.51% | Population Mitochondria Different-Phenotype (%) [5]: 58.33% and 29.82% | Population Mitotic Cells (%) [5]: 61.34% and 81.91% | Population Normal (%) [5]: 98.82% and 100% | Population Pyknosed Nuclei (%) [5]: 35.52% and 60.65% | Population Tubulin-Different-Phenotype (%) [5]: 21.57% and 47.37% | Total Cell Count [5]: 339 and 155 | Population Apoptotic (%) [6]: 22.22% and 36.27% | Population Fragmented Nuclei (%) [6]: 2.93% and 2.55% | Population Healthy Nuclei (%) [6]: 66.95% and 32.48% | Population Hoechst High Intensity Objects (%) [6]: 0.42% and 0% | Population Membrane Permeable-Phenotype (%) [6]: 5% and 3.92% | Population Mitochondria Different-Phenotype (%) [6]: 22.5% and 11.76% | Population Mitotic Cells (%) [6]: 77.78% and 63.73% | Population Normal (%) [6]: 99.58% and 100% | Population Pyknosed Nuclei (%) [6]: 30.13% and 64.97% | Population Tubulin-Different-Phenotype (%) [6]: 9.38% and 15.69% | Total Cell Count [6]: 240 and 157

Reference: ChEMBL document CHEMBL5724801, “EUbOPEN Chemogenomics Library - Multiplex” (2024)
